Measurements gathered from unrelated publications.
Each line is one published result; the experiments were not run side by side.

CN[C@@H]1CCN(c2ccc(Nc3cc(NC4CC4)n4ncc(C#N)c4n3)cc2NC(C)=O)C1 has a kinetic solubility of 64 µg/mL (shake flask; PBS; 24 h, pH 7.4, 22 °C).
With Cc1cc(Nc2ccc(C(F)(F)F)cc2)c2ccccc2n1 the kinetic solubility was > 330 µM (simulated gastric fluid; pH 2, acidic).
CCCC#Cc1ccc([C@@H](CO)C(=O)N[C@H](C)c2ccccc2)cc1 has a kinetic solubility of 7.4 µM (PBS; pH 7.4).
CCCCOC(=O)NS(=O)(=O)c1sc(CC(C)C)cc1-c1ccc2c(c1)CCN(C(C)=O)C2 gave a kinetic solubility of 45 µM (aqueous buffer; pH 7.4, 37 °C).
With Fc1ccc(Nc2c(-c3ccccn3)nc3ccc(C4CC4)cn23)cc1 the kinetic solubility was 3 µM (aqueous buffer; 24 h).
With CC(=O)Nc1cc(Nc2cc(NC3CC3)n3ncc(C#N)c3n2)ccc1N(C)CC1COC1 the kinetic solubility was 0.2 µg/mL (shake flask; PBS; 24 h, pH 7.4, 22 °C).
O=C(O)CN(CCCc1ccccc1)CC(=O)N[C@@H](Cc1c[nH]cn1)C(=O)NCc1ccccc1 gave a kinetic solubility of 179 µM (PBS; 24 h, pH 7.4).
CCOC(=O)NS(=O)(=O)c1sc(CC(C)C)cc1-c1ccc2c(c1)CN(C(=O)OCC)C2 has a kinetic solubility of 58 µM (aqueous buffer; pH 7.4, 37 °C).
With CN[C@@H]1CCCN(c2ccc(Nc3cc(NC4CC4)n4ncc(C#N)c4n3)cc2NC(C)=O)C1 the kinetic solubility was 52 µg/mL (shake flask; PBS; 24 h, pH 7.4, 22 °C).
With CCn1cc(-c2cc(Cn3ccnc3)cc3c2OCCN([C@H](c2cc(OC)ccn2)C2CC2)C3=O)c(C(F)(F)F)n1 the kinetic solubility was 74 µM (PBS; 1 h, pH 7.4).
The kinetic solubility of CCC(=O)Nc1cc(Nc2cc(NC3CC3)n3ncc(C#N)c3n2)ccc1N1CCC[C@@H](NC)C1 is reported as 65 µg/mL (shake flask; PBS; 24 h, pH 7.4, 22 °C).
The kinetic solubility of CCOC(=O)NS(=O)(=O)c1sc(CC(C)C)cc1-c1ccc2c(c1)CN(C)C(=O)C2 is reported as 61 µM (aqueous buffer; pH 7.4, 37 °C).
The kinetic solubility of CC[C@H](NC(=O)[C@H](CS(=O)(=O)CC1CC1)N[C@@H](c1ccc(F)cc1)C(F)(F)F)C(=O)C(=O)NC1CC1 is reported as 223 µM (PBS; pH 7.4).
With Cc1noc([C@H](Cc2c[nH]cn2)NC(=O)CN(CCCc2ccccc2)CC(=O)O)n1 the kinetic solubility was 198 µM (PBS; 24 h, pH 7.4).
With CCCCOC(=O)NS(=O)(=O)c1sc(CC(C)C)cc1-c1ccc(OC(F)(F)F)c(Cn2ccnc2)c1 the kinetic solubility was 52 µM (aqueous buffer; pH 7.4, 37 °C).
For CNC(=O)[C@H](Cc1c[nH]cn1)NC(=O)CN(CCCc1ccccc1)CC(=O)O, the kinetic solubility was 170 µM (PBS; 24 h, pH 7.4).
CC(=O)Nc1cc(Nc2cc(NC3CC3)n3ncc(C#N)c3n2)ccc1N(C)C[C@@H]1CCCN1 gave a kinetic solubility of 68 µg/mL (shake flask; PBS; 24 h, pH 7.4, 22 °C).
COC(=O)CN(CCCc1ccccc1)CC(=O)N[C@@H](Cc1c[nH]cn1)c1nc(C)no1 has a kinetic solubility of 172 µM (PBS; 24 h, pH 7.4).
The kinetic solubility of Cc1cc(Nc2ccc(S(F)(F)(F)(F)F)cc2)n2ccnc2n1 is reported as 8.9 µM (PBS; pH 6.5).
For CC(=O)Nc1cc(Nc2cc(NC3CC3)n3ncc(C#N)c3n2)ccc1N(C)[C@@H]1CCOC1, the kinetic solubility was 25 µg/mL (shake flask; PBS; 24 h, pH 7.4, 22 °C).
For COC(=O)CN(CC(=O)N[C@@H](Cc1c[nH]cn1)C(=O)OC)Cc1ccccc1, the kinetic solubility was 191 µM (PBS; 24 h, pH 7.4).
